Screening data (PubChem)
PAD4 inh: blocks human protein arginine deiminase 4; Q9UM07; recombinant PAD4, RCA probe fluorescence polarization; inhibition, % at 6.36 µM; hit rate 0.41% among 330,000;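 active = percent inhibition above a cutoff equal to the mean of all tested compounds plus 3 SD, cut at about 15% in these data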;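 note: 0% = PAD4 with RCA probe and DMSO and 100% = probe without PAD4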
SIAE inh: inhibitors of human sialic acid acetylesterase SIAE; Q9HAT2; SIAE FP-Rh probe binding, fluorescence polarization; inhibition, % at 9.66 µM; hit rate 0.69% among 370,000; AID 1053197;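 active = inhibition above a cutoff: mean of compounds within the control limits plus 3 SD of those, cut at about 17% in these data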;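 note: 0% = plate median of compound wells and 100% = probe without SIAE protein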
PRMT1 inh: PRMT1 (human) inhibition, primary screen; hit rate 1.3% among 370,000; recombinant PRMT1, activity-based probe fluorescence polarization; Q99873; inhibition, % at 2.79 µM;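 active = inhibition above about 21% made by adding two undisclosed values, limit read from the data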
RBBP9 inhibitor: human RBBP9 hydrolase inhibition. O75884. inhibition, % at 7.94 µM. AID 1515. recombinant RBBP9, FP-Rh probe fluorescence polarization. hit rate 0.2% among 220,000;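 active = inhibition above the campaign mean of all tested compounds plus 3 SD, cut at about 14% in these data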;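 note: plate controls were DMSO wells with RBBP9 for no effect and wells lacking RBBP9 protein for full effect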
Target sequence (O75884 whole entry, looked up): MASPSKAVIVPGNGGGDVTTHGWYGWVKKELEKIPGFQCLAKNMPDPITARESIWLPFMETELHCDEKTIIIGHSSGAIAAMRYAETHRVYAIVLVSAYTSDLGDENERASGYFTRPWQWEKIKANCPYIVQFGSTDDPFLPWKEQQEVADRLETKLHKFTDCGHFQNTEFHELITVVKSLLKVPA
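Controls: DMSO-treated enzyme wells and wells lacking RBBP9 | Material: RBBP9 protein | Technique: Fluorescence polarization | Replication: Single well per compound, no replicates | Buffer or medium: Tris-NaCl-Pluronic buffer, pH 8.0 | Timing: 30 min compound preincubation, 45 min probe labeling, 25 °C | Read-out basis: Percent inhibition from mP, scaled between DMSO and no-protein wells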
GSTO1 counter: blocks human GSTO1 in RBBP9 counter-screen; hit rate 1.1% among 300,000; recombinant GSTO1, activity-based probe fluorescence polarization; inhibition, % at 5.96 µM; P78417;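 active = inhibition above the campaign mean inhibition plus 3 SD, cut at about 35% in these data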;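 note: 0% = GSTO1-1 with DMSO and 100% = wells lacking GSTO1-1 enzyme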
Target sequence (P78417 whole entry, looked up): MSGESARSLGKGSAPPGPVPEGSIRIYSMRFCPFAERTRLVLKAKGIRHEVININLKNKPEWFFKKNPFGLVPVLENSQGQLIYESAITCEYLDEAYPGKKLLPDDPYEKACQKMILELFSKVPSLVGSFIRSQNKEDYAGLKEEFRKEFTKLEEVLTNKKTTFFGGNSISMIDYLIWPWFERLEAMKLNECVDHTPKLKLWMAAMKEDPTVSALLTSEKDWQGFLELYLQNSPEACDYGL
GSTO1 inh conf: GSTO1 (human) inhibition, confirmation; shares compounds with GSTO1 counter; inhibition, % at 5.96 µM; AID 2176; recombinant GSTO1, probe fluorescence polarization; hit rate 54% among 2,400;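 active = inhibition above the primary screen's cutoff, its mean inhibition plus 3 SD, cut at about 35% in these data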;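 note: loss of polarization as inhibitors block binding of rhodamine sulfonate ester activity probe; 0% = GSTO1 with DMSO and 100% = wells lacking GSTO1 enzyme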
PAD4 FP conf: confirmation of human PAD4 inhibitors; hit rate 28% among 1,200; recombinant PAD4, RCA probe fluorescence polarization; shares compounds with PAD4 inh; inhibition, % at 6.36 µM;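 active = mean inhibition across replicates above the hit cutoff set by the earlier primary screen, cut at about 15% in these data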;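 note: inhibitors block active-site labeling by the probe so polarization falls; 0% = PAD4 with probe and DMSO and 100% = probe without PAD4 enzyme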
PRMT1 inh conf: PRMT1 (human) inhibition, FP confirmation. shares compounds with PRMT1 inh. recombinant His-PRMT1, activity-based probe fluorescence polarization. inhibition, % at 2.79 µM. hit rate 42% among 3,300. AID 687036;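 active = mean inhibition across replicates above the hit cutoff derived for the earlier primary screen, cut at about 22% in these data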
SIAE confirm: confirmation of human SIAE inhibitors; shares compounds with SIAE inh; hit rate 13% among 2,300; SIAE FP-Rh activity-based probe, fluorescence polarization; inhibition, % at 9.66 µM;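 active = mean inhibition of the replicates above the hit cutoff set in the primary screen, cut at about 17% in these data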;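 note: 0% = SIAE with DMSO and probe and 100% = probe without SIAE; inhibitors lower polarization as more probe stays unbound to SIAE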
Numbers without * were called inactive. This is a sample that favours compounds with a hit; in the whole collection about 2.7% have one here.

For CCN(CC)CCNC(=O)c1c(O)c2cccc3c2n(c1=O)CCC3 the results were SIAE inh 5, PRMT1 inh -2 and RBBP9 inhibitor -3.
O=C(CSc1nc(-c2ccccc2)nc2ccc(F)cc12)Nc1cccc(C(=O)O)c1 was read as PAD4 inh -2, SIAE inh -10, PRMT1 inh 0, RBBP9 inhibitor -2 and GSTO1 counter -64.
Screening COc1ccc(-c2nc(=S)[nH][nH]2)cc1OC returned PAD4 inh 5, SIAE inh 4, PRMT1 inh 13, RBBP9 inhibitor -12 and GSTO1 counter 5.
CCCCNC(=O)c1ccc2nc(-c3ccco3)c(-c3ccco3)nc2c1 was read as PAD4 inh -7, SIAE inh 27*, PRMT1 inh 42*, RBBP9 inhibitor -5, GSTO1 counter 70*, GSTO1 inh conf 24, PRMT1 inh conf 48* and SIAE confirm 8.
Screening COc1ccc(N=C2NC(=O)S/C2=C\c2ccc(N(C)C)cc2)cc1 returned PAD4 inh 36*, SIAE inh 12, PRMT1 inh 0, RBBP9 inhibitor 0, GSTO1 counter 10 and PAD4 FP conf 47*.
Screening Cc1ccc(NC(=O)COC(=O)c2ccccc2Cl)cc1S(=O)(=O)N(C)C returned PAD4 inh -1, SIAE inh 3, PRMT1 inh -6, RBBP9 inhibitor -3 and GSTO1 counter 31.
`C/C(=N\NC(=O)c1cc(O)ccc1O)c1cccc(NC(=O)c2ccc(Cl)cc2)c1` gave PAD4 inh -6, SIAE inh 26*, PRMT1 inh 18, GSTO1 counter 85*, GSTO1 inh conf 19 and SIAE confirm 10.
CCCCNC(=O)C[C@H]1C[C@@]2(C(=O)OC)C(=C[C@H](C(C)C)O[C@@H]2C2CC2)N(Cc2cccc3ccccc23)C1=O was read as SIAE inh 2 and PRMT1 inh -7.
For CN1C(=O)/C(=C/c2ccc(-c3ccccc3[N+](=O)[O-])o2)SC1=Nc1ccc(Cl)c(C(=O)O)c1 the results were PAD4 inh 12, SIAE inh 19*, PRMT1 inh 11, RBBP9 inhibitor 0, GSTO1 counter 72*, GSTO1 inh conf 79* and SIAE confirm 15.
For COc1ccc(CNC(=O)CN2CCN(C(c3ccccc3)c3ccccc3)CC2)cc1 the results were PAD4 inh -3, SIAE inh -4, PRMT1 inh -1, RBBP9 inhibitor -10 and GSTO1 counter -1.
`COc1cc(/C=C/C(=O)O)cc(S(=O)(=O)Nc2ccc(F)cc2)c1OC` gave PAD4 inh -1, SIAE inh 13, PRMT1 inh 0, RBBP9 inhibitor -5 and GSTO1 counter 1.
Screening CC1SC(=S)N(c2ccc(N(C)C)cc2)C1=O (centres undefined) returned PAD4 inh 15*, SIAE inh 10, PRMT1 inh 9, GSTO1 counter 15 and PAD4 FP conf 3.
`C=CCNC(=S)N/N=C(\C)c1cc(OC)c(OC)c(OC)c1` gave PAD4 inh 2, SIAE inh 15, PRMT1 inh 1, RBBP9 inhibitor -6 and GSTO1 counter -2.
CCCC1C2CN(C(C)C)CC=C2C(C#N)=C(N)C1(C#N)C#N (centres undefined) was read as PAD4 inh 25*, SIAE inh 24*, PRMT1 inh 70*, RBBP9 inhibitor 9, GSTO1 counter -3, PAD4 FP conf 12 and PRMT1 inh conf 22*.
CCOC(=O)c1c(CN2CCN(C)CC2)n(C)c2cc(Br)c(OC)cc12 was read as PAD4 inh -2, SIAE inh -4, PRMT1 inh -1, RBBP9 inhibitor -7 and GSTO1 counter -3.
`CCOC(=O)c1c(CSC(=N)N)n(C)c2cc(Br)c(OC(C)=O)cc12` gave PAD4 inh 38*, SIAE inh 10, PRMT1 inh 2, RBBP9 inhibitor -9, GSTO1 counter -23 and PAD4 FP conf 44*.
O=C(N[C@H](Cc1ccccc1)C(=O)N1CCN(C(=O)N2CCCCC2)CC1)[C@H]1O[C@@H](n2ccc(=O)[nH]c2=O)[C@H](O)[C@@H]1O was read as SIAE inh -1 and PRMT1 inh 0.
`Oc1ccc(/C=N/Nc2ccc(Cl)nn2)c(O)c1O` gave PAD4 inh 6, SIAE inh 23*, PRMT1 inh 58*, GSTO1 counter 71*, GSTO1 inh conf 15 and SIAE confirm -4.
For S=C(Nc1ccc(N2CCOCC2)cc1)Nc1ccc2nc(-c3ccco3)c(-c3ccco3)nc2c1 the results were PAD4 inh 3, SIAE inh 21*, PRMT1 inh 43*, RBBP9 inhibitor 12, GSTO1 counter 50*, GSTO1 inh conf 6 and SIAE confirm 5.
Screening CCn1c2ccccc2c2cc(/C=N/n3c(C)nnc3C)ccc21 returned PAD4 inh 1, SIAE inh 0, PRMT1 inh 2, RBBP9 inhibitor -4 and GSTO1 counter -6.
`O=S(=O)(NC1=NCCCCC1)c1ccc2sc(NS(=O)(=O)c3ccc4ccccc4c3)nc2c1` gave PAD4 inh 30*, SIAE inh -26, PRMT1 inh 44*, RBBP9 inhibitor -16, GSTO1 counter -42, PAD4 FP conf 22* and PRMT1 inh conf 27*.
For Cn1c2ccccc2c2cc(/C=N/NC(=O)c3cc(O)ccc3O)ccc21 the results were PAD4 inh 2, SIAE inh 50*, PRMT1 inh 19, GSTO1 counter 82*, GSTO1 inh conf 40* and SIAE confirm 5.
For O=C(O)Cc1c[nH]c2cccc(O)c12 the results were PAD4 inh 2, SIAE inh 23*, PRMT1 inh 32*, RBBP9 inhibitor -2, GSTO1 counter 42*, GSTO1 inh conf 23 and SIAE confirm 12.
O=C(CN1CCOCC1)Nc1nc2ccc(Br)cc2s1 was read as PAD4 inh 17*, SIAE inh 5, PRMT1 inh 39*, RBBP9 inhibitor -6, GSTO1 counter 1 and PAD4 FP conf 9.
`Cc1cc(C)cc(NC(=S)/C(=C(\[O-])c2ccc(Cl)s2)[n+]2cccc(C)c2)c1` gave PAD4 inh 90*, SIAE inh 1, PRMT1 inh 1, RBBP9 inhibitor -9, GSTO1 counter -2 and PAD4 FP conf -4.
